An excerpt weighted towards active compounds, which were near 1.5% of everything screened.
AP complement: orthogonal test for alternative complement pathway inhibitors; Human serum alternative complement pathway, LPS-coated ELISA, C3 deposition; tested in compound mixtures; actives 0.08% (n = 62,000); AID 1235; inhibition, % at 5 µM;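 active means inhibition above 30% in each of the two pooled mixtures holding the compound, so the lower value exceeds 30%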;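 further: 0% = serum in Mg-EGTA without compound and 100% = EDTA serum blank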
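Medium: diluted human serum in Mg2+-EGTA GVB++. Assay system: human serum complement alternative pathway, C3 deposition onto LPS. Also added: Plate-bound LPS. Technique: Anti-C3 ELISA, OD 450 nm. Measure: percent inhibition. Incubation: 1 h at 37 °C. Dosing: 5 µM each compound, pools of ten, 50 µM per pool.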
MK inhibit: S. pneumoniae mevalonate kinase inhibition. purified MK, PK/LDH-coupled NADH absorbance 340 nm. inhibition, % at 10 µM. actives 0.48% (n = 65,000). AID 555;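 active means ranked among the strongest by inhibition in the single 10 µM screen, a fixed top-ranked set picked for dose follow-up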
PMK inhibit: S. pneumoniae PMK inhibition | AID 539 | inhibition, % at 10 µM | actives 0.49% (n = 65,000) | purified PMK, PK/LDH-coupled NADH absorbance 340 nm;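 active means top-ranked compounds by inhibition in the single 10 µM screen, taking a fixed number of the strongest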;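 further: 0% = full reaction with DMSO carrier and 100% = background rate without enzyme reaction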
Spn DPM-DC inh: S. pneumoniae DPM-DC inhibition. purified DPM-DC, PK/LDH coupled NADH fluorescence. calls only at 10 µM. actives 0.49% (n = 65,000). AID 556;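 active means the 320 compounds with the highest percent inhibition in the single-dose primary screen, excluding strongly autofluorescent ones, cut at about 32% in these data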;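 further: kinetic rate of NADH fluorescence loss reporting ADP formed by the decarboxylase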
TNAP act mid DEA: human TNAP activation, intermediate phosphate acceptor | P05186 | purified TNAP, CDP-star luminescence, 100 mM DEA, 30 min; hits give high values; scale: 0 levamisole-inhibited, 1 vehicle-only enzyme | activation factor at 20 µM | 64,000 tested, under 10 active | AID 813;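 active means activation factor of at least 2 at 20 µM, relative to controls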
E coli RNAP: inhibitors of Escherichia coli RNA polymerase | E. coli RNA polymerase, fluorescence transcription assay | inhibition, %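 (tested at 10 µM)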 | actives 0.2% (n = 62,000); in the data active means inhibition above about 20%;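 further: 0% = enzyme without compound and 100% = no enzyme blank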
Target sequence (P0A8V2 whole entry, looked up): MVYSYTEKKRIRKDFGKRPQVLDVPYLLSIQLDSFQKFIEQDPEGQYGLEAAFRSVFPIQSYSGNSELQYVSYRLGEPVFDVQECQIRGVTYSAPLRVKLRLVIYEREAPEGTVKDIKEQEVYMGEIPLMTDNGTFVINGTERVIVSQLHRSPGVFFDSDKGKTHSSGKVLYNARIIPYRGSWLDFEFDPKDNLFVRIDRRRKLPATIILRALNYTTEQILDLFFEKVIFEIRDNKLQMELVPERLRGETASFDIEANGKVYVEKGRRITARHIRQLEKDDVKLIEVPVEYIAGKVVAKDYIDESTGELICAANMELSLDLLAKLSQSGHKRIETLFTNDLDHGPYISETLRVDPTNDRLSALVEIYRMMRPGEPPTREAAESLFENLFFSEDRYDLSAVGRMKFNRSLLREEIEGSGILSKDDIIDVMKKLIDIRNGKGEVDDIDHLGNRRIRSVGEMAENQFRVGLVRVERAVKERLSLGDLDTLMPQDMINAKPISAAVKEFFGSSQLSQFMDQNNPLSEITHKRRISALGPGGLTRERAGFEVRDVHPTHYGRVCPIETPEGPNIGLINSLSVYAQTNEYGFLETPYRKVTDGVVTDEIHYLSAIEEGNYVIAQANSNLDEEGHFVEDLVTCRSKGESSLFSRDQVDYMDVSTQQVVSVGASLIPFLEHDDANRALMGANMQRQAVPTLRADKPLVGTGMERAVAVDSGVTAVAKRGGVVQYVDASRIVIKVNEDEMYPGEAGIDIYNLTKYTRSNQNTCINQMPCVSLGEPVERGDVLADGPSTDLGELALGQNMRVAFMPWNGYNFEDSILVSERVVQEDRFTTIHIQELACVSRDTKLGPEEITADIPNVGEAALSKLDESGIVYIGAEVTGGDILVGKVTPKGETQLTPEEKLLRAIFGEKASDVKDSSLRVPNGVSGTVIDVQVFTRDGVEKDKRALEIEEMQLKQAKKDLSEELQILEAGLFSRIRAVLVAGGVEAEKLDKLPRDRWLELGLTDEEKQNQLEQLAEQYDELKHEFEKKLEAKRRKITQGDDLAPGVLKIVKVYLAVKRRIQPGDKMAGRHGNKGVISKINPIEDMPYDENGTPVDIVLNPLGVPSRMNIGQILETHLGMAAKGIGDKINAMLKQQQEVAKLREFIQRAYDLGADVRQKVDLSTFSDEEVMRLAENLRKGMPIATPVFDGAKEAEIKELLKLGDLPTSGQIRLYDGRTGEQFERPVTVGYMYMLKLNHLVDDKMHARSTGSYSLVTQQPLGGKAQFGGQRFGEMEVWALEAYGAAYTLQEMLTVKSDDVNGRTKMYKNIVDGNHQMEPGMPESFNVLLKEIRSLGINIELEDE
* marks the source's active call; other numbers are inactive results.

`COCCCNC(=O)CN(C1CCCCC1)S(=O)(=O)c1ccc(C)cc1` gave AP complement -11, MK inhibit 2, PMK inhibit 30*, Spn DPM-DC inh inactive, TNAP act mid DEA 1.1 and E coli RNAP 3.
O=c1[nH]c2cc3c(cc2cc1CN(CCCO)Cc1nnnn1Cc1ccc(F)cc1)OCO3 was read as AP complement 6, MK inhibit 7, PMK inhibit 9, Spn DPM-DC inh active, TNAP act mid DEA 0.9 and E coli RNAP -2.
`COc1ccc(OC)c(S(=O)(=O)N2CCN(C34CC5CC(CC(C5)C3)C4)CC2)c1` gave AP complement 17, MK inhibit 0, PMK inhibit 15, Spn DPM-DC inh inactive, TNAP act mid DEA 0.9 and E coli RNAP 5.
`CC(C)OCCCNC(=O)CN1C(=O)CC(C)(C)S(=O)(=O)c2ccccc21` gave AP complement 10, MK inhibit 44*, PMK inhibit 0, Spn DPM-DC inh inactive, TNAP act mid DEA 1 and E coli RNAP -1.
For c1cncc(CSc2nnc(-c3cccnc3)n2Cc2ccco2)c1 the results were AP complement 6, MK inhibit 2, PMK inhibit 7, Spn DPM-DC inh inactive and TNAP act mid DEA 1.
`COc1ccc(NC(=O)N(C2CCCCC2)C(C)c2ccco2)c(OC)c1` (stereo not drawn) gave AP complement -8, MK inhibit 3, PMK inhibit 26*, Spn DPM-DC inh inactive, TNAP act mid DEA 1 and E coli RNAP -10.
`CCc1ccc(S(=O)(=O)NCc2cn3ccsc3n2)s1` gave MK inhibit 10, PMK inhibit 7 and Spn DPM-DC inh active.
CC1CCN(S(=O)(=O)c2ccc(NC(=O)CN3CCN(C)CC3)cc2)CC1 was read as AP complement 9, MK inhibit 48*, PMK inhibit 13, Spn DPM-DC inh inactive, TNAP act mid DEA 0.9 and E coli RNAP 4.
For O=C(Nc1ccccc1)c1ccc2nc(-c3ccco3)c(-c3ccco3)nc2c1 the results were AP complement 2, MK inhibit 16, PMK inhibit 4, Spn DPM-DC inh inactive, TNAP act mid DEA 0.8 and E coli RNAP 14.
Screening COc1cccc(OC)c1C(=O)N1CCN(Cc2ccccc2C)CC1 returned AP complement 7, MK inhibit 48*, PMK inhibit 0, Spn DPM-DC inh inactive, TNAP act mid DEA 0.9 and E coli RNAP 0.
`COc1ccc(Cl)cc1N1C(=O)C2CCCN2C1c1ccc(F)cc1` (stereo not drawn) gave AP complement 2, MK inhibit 12, PMK inhibit 1, Spn DPM-DC inh inactive, TNAP act mid DEA 0.9 and E coli RNAP 9.
For CC(C)(C)c1ccccc1OCCCCCNCCO the results were AP complement 16, MK inhibit 44*, PMK inhibit 52*, Spn DPM-DC inh inactive, TNAP act mid DEA 1 and E coli RNAP 9.
`O=C(CCn1c(=O)sc2ccccc21)NC1=NCCS1` gave AP complement -13, MK inhibit 2, PMK inhibit 0, Spn DPM-DC inh inactive, TNAP act mid DEA 1 and E coli RNAP 8.
COCCN1C(=O)c2oc3cc(C)c(C)cc3c(=O)c2C1c1ccc(O)cc1 (stereo not drawn) was read as AP complement 14, MK inhibit 9, PMK inhibit 12, Spn DPM-DC inh inactive, TNAP act mid DEA 1 and E coli RNAP 7.
`CC1CCCCN1c1nnc(NC(=O)Cn2c(=O)oc3ccccc32)s1` (stereo not drawn) gave AP complement 4, MK inhibit 0, PMK inhibit 16, Spn DPM-DC inh inactive, TNAP act mid DEA 0.9 and E coli RNAP 5.
Screening COc1cc(CNc2ccc3c(c2)CCC3)cc(OC)c1O returned AP complement 19, MK inhibit 44*, PMK inhibit 0, Spn DPM-DC inh inactive and TNAP act mid DEA 0.9.
For CC(C)(CNC(=O)c1cccs1)CNC(=O)c1cccs1 the results were AP complement -2, MK inhibit 8, PMK inhibit 0, Spn DPM-DC inh inactive, TNAP act mid DEA 1 and E coli RNAP -2.
Screening Cc1cc(NS(=O)(=O)c2ccccc2)c(C)c(Cl)c1O returned AP complement 13, MK inhibit 9, PMK inhibit 15, Spn DPM-DC inh inactive, TNAP act mid DEA 1 and E coli RNAP 21*.
For CN(C)CCSc1nnc(-c2ccccc2)o1 the results were AP complement 19, MK inhibit 5, PMK inhibit 5, Spn DPM-DC inh active, TNAP act mid DEA 0.9 and E coli RNAP 4.
For Clc1ccccc1CSc1ncccn1 the results were AP complement 22, MK inhibit 9, PMK inhibit 6, Spn DPM-DC inh inactive, TNAP act mid DEA 0.9 and E coli RNAP 9.
`COc1ccc(-c2coc3c(CN4CCCCC4)c(O)c(CN4CCCCC4)c(O)c3c2=O)cc1` gave AP complement 3, MK inhibit 0, PMK inhibit 26*, Spn DPM-DC inh inactive, TNAP act mid DEA 0.9 and E coli RNAP 4.
`CCOC(=O)c1ccc(NC(=O)CSc2nc(C)cc(=O)[nH]2)cc1` gave AP complement -3, MK inhibit 14, PMK inhibit 26*, Spn DPM-DC inh inactive, TNAP act mid DEA 0.9 and E coli RNAP -3.
Screening COC(=O)c1nonc1NCn1nnc2ccccc21 returned AP complement 2, MK inhibit 7, PMK inhibit 29*, Spn DPM-DC inh inactive, TNAP act mid DEA 0.9 and E coli RNAP 10.
Screening CCOC(=O)COn1c2c(c3c4no[n+]([O-])c4ccc31)CCCC2 returned AP complement 15, MK inhibit 5, PMK inhibit 12, Spn DPM-DC inh inactive, TNAP act mid DEA 0.9 and E coli RNAP 5.
Screening COc1ccc(OC)c(-n2c(-c3cccc(O)c3)n[nH]c2=S)c1 returned AP complement 4, MK inhibit 66*, PMK inhibit 0, Spn DPM-DC inh inactive, TNAP act mid DEA 0.9 and E coli RNAP 7.
For COC(=O)C(NC(=O)c1ccccc1)=C1C=C(C)OC(C)=C1 the results were AP complement 5, MK inhibit 0, PMK inhibit 29*, Spn DPM-DC inh inactive, TNAP act mid DEA 0.9 and E coli RNAP 6.
Screening CC1Cc2ccccc2N1C(=O)Cn1c(=O)oc2cc(S(=O)(=O)N3CCCCC3)ccc21 (stereo not drawn) returned AP complement 13, MK inhibit 10, PMK inhibit 0, Spn DPM-DC inh inactive, TNAP act mid DEA 1 and E coli RNAP 8.
`OCCN(Cc1ccccc1)Cc1ccccc1Cl` gave AP complement 19, MK inhibit 37, PMK inhibit 0, Spn DPM-DC inh inactive, TNAP act mid DEA 0.9 and E coli RNAP 3.

Assay outcomes as filed in PubChem BioAssay.
